Assay results as given in ChEMBL document CHEMBL1129250, “Interaction of 1,4-dihydropyridine and pyridine derivatives with adenosine receptors: selectivity for A3 receptors” (J Med Chem, 1996).

What was measured:
Adenosine receptor A2a = Adenosine receptor A2a (Rattus norvegicus, UniProt P30543); experiment: Displacement of [3H]-CGS- 21680 binding to Adenosine A2A receptor in rat striatal membranes; assay type: cell membranes, Membrane
Method in brief: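 Adenosine deaminase (3 units/mL) present during preparation, 30 min preincubation at 30 °C and incubation. At least five competitor concentrations over 3 orders of magnitude.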

[1] = molecular target: T1, Voltage-gated L-type calcium channel (Rattus norvegicus, UniProt P22002+Q02485+P27732); experiment: Inhibition of [3H]isradipine binding to L-type [Ca2+] channel of rat brain membranes; assay type: cell membranes, Membrane
Method in brief: (§1)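 Rat brain membranes (~100 μg protein) incubated 1 h at 25 °C with 0.1 nM [3H]isradipine and varying competitor in 50 mM Tris, pH 7.4. Nonspecific binding with 10 μM nitrendipine.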

Adenosine receptor A1 = molecular target: T2, Adenosine receptor A1 (Rattus norvegicus, UniProt P25099); experiment: (§2) Displacement of [3H](R)-PIA binding to Adenosine A1 receptor in rat brain membranes; assay type: cell membranes
T2 sequence (P25099 whole entry): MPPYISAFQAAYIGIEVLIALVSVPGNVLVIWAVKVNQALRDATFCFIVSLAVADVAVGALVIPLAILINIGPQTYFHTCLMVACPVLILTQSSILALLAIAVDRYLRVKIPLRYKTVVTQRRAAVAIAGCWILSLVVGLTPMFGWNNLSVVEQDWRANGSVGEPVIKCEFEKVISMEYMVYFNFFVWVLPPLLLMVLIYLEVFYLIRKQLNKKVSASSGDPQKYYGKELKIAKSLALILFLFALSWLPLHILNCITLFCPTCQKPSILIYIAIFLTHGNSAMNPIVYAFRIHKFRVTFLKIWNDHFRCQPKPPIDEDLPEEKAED

Adenosine receptor A3 [2] = molecular target: T3, Adenosine receptor A3 (Homo sapiens, UniProt P0DMS8); experiment: Displacement of [125]AB-MECA binding to human Adenosine A3 receptor expressed in HEK cells; assay type: cell-based, HEK293
T3 sequence (P0DMS8 whole entry): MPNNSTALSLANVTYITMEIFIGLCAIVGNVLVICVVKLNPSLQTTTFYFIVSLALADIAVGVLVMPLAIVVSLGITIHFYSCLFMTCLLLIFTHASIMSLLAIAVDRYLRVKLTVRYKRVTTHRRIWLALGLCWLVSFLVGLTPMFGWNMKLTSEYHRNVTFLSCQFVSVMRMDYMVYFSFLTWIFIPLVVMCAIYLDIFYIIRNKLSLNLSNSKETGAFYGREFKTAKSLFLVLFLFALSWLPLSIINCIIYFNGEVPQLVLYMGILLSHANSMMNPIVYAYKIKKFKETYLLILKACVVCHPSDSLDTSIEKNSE

[3] = molecular target: T4, Equilibrative nucleoside transporter 1 (Rattus norvegicus, UniProt O54698); experiment: Ability to displace radioligand from Na+ independent Adenosine transporter in rat
T4 sequence (O54698 whole entry): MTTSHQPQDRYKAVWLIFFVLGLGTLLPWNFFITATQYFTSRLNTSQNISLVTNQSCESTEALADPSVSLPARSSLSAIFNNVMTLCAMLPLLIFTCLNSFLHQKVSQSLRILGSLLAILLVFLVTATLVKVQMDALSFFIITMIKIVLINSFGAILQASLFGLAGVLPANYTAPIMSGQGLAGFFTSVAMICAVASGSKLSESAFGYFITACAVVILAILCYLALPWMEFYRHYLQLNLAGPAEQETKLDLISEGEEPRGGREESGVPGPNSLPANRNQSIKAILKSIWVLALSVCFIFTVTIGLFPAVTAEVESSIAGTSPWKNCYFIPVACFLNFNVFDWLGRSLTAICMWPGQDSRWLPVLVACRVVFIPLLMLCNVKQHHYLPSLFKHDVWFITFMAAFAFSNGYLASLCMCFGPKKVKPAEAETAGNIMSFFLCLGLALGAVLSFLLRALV
Method in brief: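 Rat forebrain membranes incubated 30 min at 23 °C with 0.7 nM [3H]NBI and varying competitor concentrations in 50 mM Tris, pH 7.4. Ki or percent of specific binding displaced.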

Adenosine receptor A3 [4] = molecular target: T5, Adenosine receptor A3 (Rattus norvegicus, UniProt P28647); experiment: Binding affinity against rat Adenosine A3 receptor from CHO cells; assay type: cell-based
T5 sequence (P28647 whole entry): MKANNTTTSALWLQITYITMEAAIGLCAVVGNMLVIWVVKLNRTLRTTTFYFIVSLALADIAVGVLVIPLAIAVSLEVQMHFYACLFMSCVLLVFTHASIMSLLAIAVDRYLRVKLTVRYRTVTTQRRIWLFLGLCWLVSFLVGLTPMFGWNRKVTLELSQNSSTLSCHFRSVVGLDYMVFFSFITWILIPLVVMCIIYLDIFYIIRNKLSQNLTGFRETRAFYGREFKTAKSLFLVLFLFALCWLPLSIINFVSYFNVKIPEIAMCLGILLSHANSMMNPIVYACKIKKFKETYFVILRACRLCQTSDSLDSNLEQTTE
Method in brief: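 CHO cell membranes stably expressing cloned rat A3 receptor. Nonspecific binding defined with 100 μM R-PIA. Filtration assay. IC50 converted to Ki by Cheng–Prusoff.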

[5] = molecular target: T6, Adenosine receptor A3 (Rattus norvegicus) (UniProt P28647); experiment: Inhibition of adenylyl cyclase by A3 agonist IB-MECA(10e-6M) in CHO cell membranes expressing rat Adenosine A3 receptor; assay type: functional, cell-based
T6 sequence (whole entry): T5 sequence (P28647 whole entry)
Method in brief: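 Membranes from CHO cells stably expressing rat A3 receptor. Stimulated with 1 μM forskolin and [α-32P]ATP. Test compounds at 10 μM against the stated IB-MECA concentration. Stop buffer contained [3H]cyclic AMP. Reported as percent inhibition; significance by t-test.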

[6] = molecular target: T1, Voltage-gated L-type calcium channel; experiment: Inhibition of [3H]-isradipine binding to L-type [Ca2+] channel of rat brain membranes; assay type: cell membranes, Membrane; method in brief: as §1
[7] = molecular target: T7, Adenosine receptor A1 (Rattus norvegicus) (UniProt P25099); experiment: as §2; assay type: cell membranes; details: concentration not given here
T7 sequence (whole entry): T2 sequence (P25099 whole entry)
Method in brief: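 Rat cerebral cortex membranes with [3H]-(R)-PIA. Adenosine deaminase (3 units/mL) present during membrane preparation, during a 30 min preincubation at 30 °C and during incubation. Competitor at ≥5 concentrations spanning 3 log units, DMSO ≤2%.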

[8] = molecular target: Adenosine receptor A2a (Rattus norvegicus) (UniProt P30543); experiment: Displacement of [3H]-CGS- 21680 from Adenosine A2A receptor in rat striatal membranes; assay type: cell membranes; details: Membrane, concentration not given here
Method in brief: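 Rat striatal membranes with [3H]CGS 21680. Adenosine deaminase (3 units/mL) present during preparation, 30 min preincubation at 30 °C and incubation. At least five competitor concentrations over 3 orders of magnitude.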

Adenosine receptor A2a, sequence (P30543 whole entry): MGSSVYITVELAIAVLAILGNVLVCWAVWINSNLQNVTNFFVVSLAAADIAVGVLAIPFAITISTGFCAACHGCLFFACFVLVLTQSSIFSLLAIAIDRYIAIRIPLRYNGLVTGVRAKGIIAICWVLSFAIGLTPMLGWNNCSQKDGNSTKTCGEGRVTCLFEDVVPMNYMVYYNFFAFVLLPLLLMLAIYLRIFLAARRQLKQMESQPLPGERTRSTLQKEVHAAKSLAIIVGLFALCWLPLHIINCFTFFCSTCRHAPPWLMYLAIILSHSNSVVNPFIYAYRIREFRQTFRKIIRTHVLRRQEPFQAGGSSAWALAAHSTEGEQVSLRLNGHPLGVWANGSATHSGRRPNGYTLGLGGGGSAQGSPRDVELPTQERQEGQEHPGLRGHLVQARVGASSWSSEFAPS
Adenosine receptor A2a (Rattus norvegicus), sequence (P30543 whole entry): as above

Row | SMILES | Ki (Adenosine receptor A2a; read-out: Ki) | other results
1 | COC(=O)C1=C(C)NC(C)=C(C(=O)OCCCN2CCC(c3ccccc3)(c3ccccc3)CC2)[C@@H]1c1cccc([N+](=O)[O-])c1 [DEXNIGULDIPINE] | – | Ki (Adenosine receptor A2a): Not Active
2 | CCO/C(O)=C1\C(C)=NC(C)=C(C(=O)OC)C1c1ccccc1C(F)(F)F (centres undefined) | 20.7 µM | –
3 | COc1ccc(C2C=CNC=C2)cc1 | 71 µM | –
4 | COC(=O)C1=C(C)NC(C)=C(C(=O)OCCN(C)Cc2ccccc2)C1c1cccc([N+](=O)[O-])c1 (centres undefined) [NICARDIPINE] | – | Ki [3]: 5.36 µM; Ki (Adenosine receptor A3 [4]): 11 µM; inhibition [5]: 27.2%
5 | CCO/C(O)=C1\C(C)=NC(C)=C(C(=O)OC)C1c1ccc(O)c(OC)c1 (centres undefined) | 56.8 µM | –
6 | CCCCC1=C(C(=O)OCC)C(C)/C(=C(/O)OCC)C(C)=N1 (centres undefined) | 38 µM | –
7 | CCOC(=O)C1=C(C)NC(C)=C(C(=O)OC)C1/C=C/c1ccccc1 (centres undefined) | 49.3 µM | Ki (Adenosine receptor A1): 16.1 µM; Ki [6]: 0.694 µM; Ki (Adenosine receptor A3 [2]): 0.67 µM; Ki (Adenosine receptor A3 [4]): 12.1 µM
8 | CCOC(=O)C1=C(c2ccccc2)N=C(C)/C(=C(\O)OCC)C1C (stereo in doubt; 30) | 28.4 µM | Inhibition [1]: < 10%
9 | CCO/C(O)=C1\C(C)=NC(C)=C(C(=O)OC)C1C (stereo in doubt; 1) | 46.1 µM | –
10 | CCO/C(O)=C1\C(C)=NC(C)=C(C(=O)OC)C1CC(C)CCC=C(C)C (centres undefined) | 23.1 µM | –
11 | CCOC(=O)C1=C(C)NC(C)=C(C(=O)OC)C1c1cccc([N+](=O)[O-])c1 (centres undefined) [NITRENDIPINE] | 23 µM | Ki (Adenosine receptor A1): 8.96 µM; Ki (Adenosine receptor A3 [2]): 8.3 µM
12 | CCO/C(O)=C1\C(C)=NC(C)=C(C(=O)OC)C1c1ccc([N+](=O)[O-])cc1 (centres undefined) | 35.6 µM | inhibition [7]: 37%
13 | CCOC(=O)C1=C(C)NC(C)=C(C(=O)OC)C1C#Cc1ccccc1 (centres undefined) | – | Inhibition [1]: 23%
14 | COCCO/C(O)=C1\C(C)=NC(C)=C(C(=O)OC)C1C (centres undefined) | – | inhibition [8]: 37%
15 | CCOC(=O)C1=C(c2ccccc2)N=C(C)/C(=C(\O)OCC)C1C (stereo in doubt; 27) | 35.9 µM | Inhibition [1]: 17%

The remaining molecules from weak to strong by Ki (Adenosine receptor A2a; read-out: Ki), led by results:

Row | Ki (Adenosine receptor A2a; read-out: Ki) | SMILES | other results
16 | 12.7 µM | CCO/C(O)=C1\C(C)=NC(C)=C(C(=O)OC)C1c1ccc(OC)cc1 (centres undefined) | –
17 | 11.5 µM | CCCC1C(C(=O)OCC)=C(C)N=C(C)/C1=C(\O)OC (centres undefined) | –
18 | 9.72 µM | CO/C(O)=C1/C(C)=NC(C)=C(C(=O)OCc2ccccc2)C1C (centres undefined) | –
19 | 9.56 µM | CCO/C(O)=C1\C(C)=NC(C)=C(C(=O)OC)C1CC (centres undefined) | –
20 | 8.96 µM | CCO/C(O)=C1\C(C)=NC(C)=C(C(=O)OC)C1C (stereo in doubt; 29) | –
21 | 7.1 µM | CCO/C(O)=C1/C(C)=NC(C)=C(C(=O)OCCSc2ccccc2)C1C (centres undefined) | –
22 | 6.71 µM | CCO/C(O)=C1\C(C)=NC(C)=C(C(=O)OC)C1CCc1ccccc1 (centres undefined) | –
23 | 5.27 µM | CCO/C(O)=C1\C(C)=NC(C)=C(C(=O)OC)C1c1ccc2c(c1)OCO2 (centres undefined) | Ki (Adenosine receptor A1): 3.66 µM; Ki (Adenosine receptor A3 [2]): 4.58 µM
24 | 4.77 µM | CCOC(=O)C1=C(c2ccccc2)N=C(C)/C(=C(/O)OCC)C1/C=C/c1ccccc1 (centres undefined) | Inhibition [1]: < 10%
25 | 2.74 µM | CCOC(=O)C1=C(C)NC(C)=C(C(=O)OC)C1c1ccccc1 (centres undefined) | –
